Active and inactive are the calls of the source.
Tests used:
[1] = species on record: Rattus norvegicus; experiment: Estimated dose giving a half-maximal decrease of the DA synthesis rate in the striatum of rat brain; format: functional
How it was run: (§1)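 Male Sprague–Dawley rats (200–350 g) were reserpinized, then given the drug sc in saline at four to six dose levels. NSD 1015 (100 mg/kg ip) was given 30 min before death to block decarboxylase. DOPA accumulation was measured spectrophotometrically in the limbic system and striatum as an index of DA synthesis rate. ED50 and ED100 were read from separate dose–response curves for each brain area. Experiments ran 9–12 a.m.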

[2] = species on record: Rattus norvegicus; experiment: Motor activity in reserpinized rats at the biochemical ED50 dose level expressed as accumulation counts per 60 min; format: functional
How it was run: (§2)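 Male Sprague–Dawley rats (200–350 g) pretreated with reserpine 10 mg/kg ip 6 h beforehand. Drugs in saline given sc at doses matching the biochemical ED50 and ED100 for the DA-synthesis decrease. Each rat was caged singly in a photocell motility meter right after dosing and counts were accumulated over 60 min, testing between 1 and 6 p.m. Means ± SEM, n = 3–4, compared by ANOVA then Student's t test.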

[3] = species on record: Rattus norvegicus; experiment: Estimated dose giving a half-maximal decrease of the DA synthesis rate in the limbic system of rat brain; format: functional; how it was run: as §1
[4] = species on record: Rattus norvegicus; experiment: Motor activity in reserpinized rats at the biochemical ED100 dose level expressed as accumulation counts per 60 min; format: functional; how it was run: as §2
[5] = species on record: Canis familiaris; experiment: Emetic activity in dogs given as total dose at which the animal vomits; format: functional, Canis lupus familiaris
How it was run: (§3)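 Four female beagles (8–15 kg) with free access to food and water, not pretreated. Drug was infused iv at constant rate into the cephalic vein. The rate (k0) was set so that vomiting would be expected about 10 min after the start of infusion. The total dose infused at vomiting was recorded. Relative k0 is the compound's k0 divided by the apomorphine k0.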

[6] = species on record: Rattus norvegicus; experiment: Estimated dose giving an approximately maximal decrease of the DA synthesis rate; format: functional; how it was run: as §1
[7] = tested on: Canis familiaris; experiment: Relative rate of administration of compound in dogs; format: functional, Canis lupus familiaris; how it was run: as §3
[8] = species on record: Canis familiaris; experiment: Total dose at which the animal vomits; format: functional, Canis lupus familiaris; how it was run: as §3
[9] = tested on: Rattus norvegicus; experiment: Estimated dose giving a half-maximal decrease of the DA synthesis rate in the limbic system of rat brain; I = Inactive (>45 umol/kg); format: functional, organism-based; how it was run: as §1
[10] = tested on: Rattus norvegicus; experiment: Estimated dose giving a half-maximal decrease of the DA synthesis rate in the striatum of rat brain; I = Inactive (>45 umol/kg); format: functional, organism-based; how it was run: as §1
[11] = tested on: Rattus norvegicus; experiment: Estimated dose giving an approximately maximal decrease of the DA synthesis rate; I = Inactive (>45 umol/kg); format: functional, organism-based
How it was run: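 Male Sprague-Dawley rats (200–350 g) pretreated with reserpine. Compounds dissolved in saline and given sc at four to six dose levels. Aromatic L-amino acid decarboxylase inhibited with NSD 1015 (100 mg/kg ip, 30 min before death). Brain DOPA measured spectrophotometrically as an index of DA synthesis rate. Experiments run 9–12 a.m. Dose read from separate dose–response curves for each brain area.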

[12] = tested on: Canis lupus familiaris; experiment: Emetic activity in dogs by constant-rate intravenous infusion was measured

| Compound | ED50 [1] [µmol/kg] | Accumulation counts [2] | ED50 [3] [µmol/kg] | Accumulation counts [4] | TED [5] [nM/kg] | ED100 [6] [nM/kg] | rel ko [7] | TED [8] [nM/kg] | ED50 [9] | ED50 [10] | ED100 [11] | rel ko [12] |
| --- | --- | --- | --- | --- | --- | --- | --- | --- | --- | --- | --- | --- |
| CCCN(CCC)C1Cc2ccc(O)cc2C1 (centres undefined) | 1.44 | 23 | 1.25 | 89 | 247 | 6500 | 9.9 | – | – | – | – | – |
| CCCN(CCC)C1CCc2c(O)cccc2C1 (centres undefined) [5-OH-DPAT] | 0.009 | 25 | 0.011 | 76 | – | 40 | – | 4.7 | – | – | – | – |
| CCCN(CCC)CC1CCc2c(O)cccc2C1 (centres undefined) | – | – | – | – | – | – | – | – | inactive | inactive | inactive | – |
| CN1CCc2cccc3c2[C@H]1Cc1ccc(O)c(O)c1-3 [APOMORPHINE] | 0.044 | 24 | 0.041 | 64 | – | 230 | – | 32.3 | – | – | – | 1 |
| CCCN(CCC)C1Cc2cccc(O)c2C1 (centres undefined) | 0.063 | 13 | 0.059 | 108 | – | 350 | – | 25 | – | – | – | – |
| CCCN(CCC)CC1Cc2cccc(O)c2C1 (centres undefined) | 0.96 | 25 | 0.67 | 89 | 292 | 4500 | 9.1 | – | – | – | – | – |
| CCCN(CCC)C1CCCc2c(O)cccc2C1 (centres undefined) | – | – | – | – | – | – | – | – | inactive | inactive | inactive | – |
